# Rpn11 inh = blocks the human proteasome subunit Rpn11; O00487; human 26S proteasome, Ub4-pepOG fluorescence polarization; 20S core pre-blocked with epoxomicin; calls only at 20 µM; hit rate 0.59% among 360,000;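 active = inhibition at 20 µM, scaled to each plate's controls, above about 33%, limit read from the data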
# Target sequence (O00487 whole entry, looked up): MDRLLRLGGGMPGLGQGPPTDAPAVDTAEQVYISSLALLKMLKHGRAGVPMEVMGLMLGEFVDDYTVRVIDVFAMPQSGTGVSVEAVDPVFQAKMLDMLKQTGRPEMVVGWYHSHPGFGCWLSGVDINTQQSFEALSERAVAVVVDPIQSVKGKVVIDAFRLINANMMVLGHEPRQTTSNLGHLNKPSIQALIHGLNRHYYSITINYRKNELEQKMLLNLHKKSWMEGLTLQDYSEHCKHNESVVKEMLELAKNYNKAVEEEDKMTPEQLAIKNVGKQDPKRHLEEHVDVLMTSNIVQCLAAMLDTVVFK
# IDE inh = cellular human IDE inhibition; P14735; HEK cells, FAbetaB cleavage, fluorescence polarization; inhibition, % at 5.59 µM; hit rate 0.41% among 320,000;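 active = percent inhibition above the average of all tested compounds plus 3 SD, set per screening campaign, cut at about 16% in these data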;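 also: IDE supplied by intact live HEK cells; FP after avidin binding of uncleaved biotin substrate so inhibition keeps polarization high; 0% = DMSO wells and 100% = 60 µM reference IDE inhibitor Ii1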
# TPT1 inhibitor = blocks Candida albicans tRNA 2'-phosphotransferase | recombinant caTPT1, FP RNA substrate dephosphorylation | hit rate 0.81% among 300,000 | inhibition, % at 5 µM;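 active = inhibition above the mean of all tested compounds plus 3 SD, set per screening campaign, cut at about 24% in these data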;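 also: plate controls were DMSO alone for no effect and ferristatin control at 100 nM for full effect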
# HNF4A DNA FP = change in binding of human HNF4 alpha to DNA; P41235; HNF4a-FITC DNA binding, fluorescence polarization, 1 h; hit rate 0.3% among 360,000; AID 1224865; activity change, % at 10 µM; in the data active = activity change above about 30%, passing the limit was not always enough
# IDE act = boosts human insulin-degrading enzyme activity in HEK cells | P14735 | FAbeta-B cleavage, fluorescence polarization; 0% vehicle, 100% cell-free pure enzyme wells | activation, % at 5.96 µM | hit rate 0.073% among 340,000;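 active = activation above the mean of all tested compounds plus 3 SD, set per screening campaign, cut at about 17% in these data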
# CSN inh = inhibitors of human CSN-mediated cullin deneddylation; Purified CSN, SCF-Nedd8-OG deneddylation, fluorescence polarization; inhibition, % at 12.5 µM; hit rate 0.38% among 360,000;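 active = pattern-corrected inhibition above about 35%, with an unprinted fluorescence ratio check between 0.5 and 1.5, limit read from the data, passing the limit was not always enough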;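 also: 0% = enzyme with substrate and 100% = substrate without enzyme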
# Target sequence (Q92905 whole entry, looked up, one chain of several): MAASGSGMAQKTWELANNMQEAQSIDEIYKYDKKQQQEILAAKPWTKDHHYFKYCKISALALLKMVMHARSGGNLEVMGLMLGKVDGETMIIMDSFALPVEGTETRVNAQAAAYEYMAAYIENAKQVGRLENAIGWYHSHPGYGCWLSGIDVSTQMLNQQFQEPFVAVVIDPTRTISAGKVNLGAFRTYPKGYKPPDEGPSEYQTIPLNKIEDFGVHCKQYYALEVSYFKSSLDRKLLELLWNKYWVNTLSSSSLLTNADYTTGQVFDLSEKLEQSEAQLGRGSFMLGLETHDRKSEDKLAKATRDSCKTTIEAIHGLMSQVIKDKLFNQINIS
#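 test system = HEK293T-derived human Csn5 enzyme | amount = 0.24 nM Csn5 enzyme, final concentration | medium = Tris/NaCl/DTT buffer, pH 7.5 | schedule = 90 min reaction at room temperature | signal = FP | evaluation = inhibition of Csn5 cleavage, % | compound dosing = single dose of 12.5 µM compound with 0.25% DMSO | probe or stimulus = 10 nM SCFSkp2-Nedd8OG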
# IDE inh confirm = confirmation of human insulin-degrading enzyme inhibitors in cells | hit rate 51% among 1,200 | shares compounds with IDE inh | AID 435028 | HEK cells, FAbetaB cleavage, fluorescence polarization | inhibition, % at 5.59 µM;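 active = mean inhibition across triplicate wells above the cutoff set by the earlier primary insulin-degrading enzyme screen, cut at about 16% in these data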;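 also: 0% = DMSO wells and 100% = 60 µM reference IDE inhibitor Ii1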
# HEK cytotox = HEK cell cytotoxicity, counter-screen for IDE inhibitors | shares compounds with IDE inh | hit rate 28% among 1,200 | HEK293 cytotoxicity, ATP luminescence | AID 449730 | inhibition, % at 5.59 µM; in the data active = inhibition above about 22%;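 also: 0% = vehicle wells and 100% = reference cytotoxic drug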
# The depositor's hits bear a star; i = inactive; · = not tested or not shown. An excerpt weighted towards active compounds, which were near 1.7% of everything screened.
SMILES,Rpn11 inh,IDE inh,TPT1 inhibitor,HNF4A DNA FP,IDE act,CSN inh,IDE inh confirm,HEK cytotox
Oc1cc(-n2cccn2)c(O)cc1-n1cccn1,i,36.2*,0.4,-2.9,-31.8,-1.8,7.1,38.9*
CC(=O)c1ccc(N2CCN(c3ccnc4cc(Cl)ccc34)CC2)cc1,i,25.1*,-2.4,2.8,-45.7,5.0,18.2*,39.2*
CCOCCCNC(=O)/C(C#N)=C/c1ccc(-c2ccc(S(=O)(=O)N3CCOCC3)cc2)o1,i,4.4,4.5,3.5,0.3,-3.0,·,·
NC1=NC(c2ccccc2)CC(=O)N1 (configuration not stated),i,·,·,6.3,-0.8,-1.3,·,·
COc1ccccc1CCNC(=O)C(=O)NCCC1CCCCN1S(=O)(=O)c1ccccc1 (configuration not stated),i,16.4*,0.2,1.5,-11.7,-5.2,1.7,21.0
Cc1csc(NC(=O)c2cc3c(s2)-c2ccccc2OC3)n1,i,-0.1,-1.6,-0.6,-0.2,0.5,·,·
CCCC(=O)Nc1cccc(NC(=O)Cc2ccc(Cl)cc2)c1,i,·,·,1.5,·,-0.3,·,·
COc1cc2[nH]c3c(N4CCN(c5ccccn5)CC4)ncnc3c2cc1OC,i,15.0,-4.7,-1.6,-0.1,5.9,·,·
CCSc1nnc2ccc(-c3ccc(OC)c(OC)c3)nn12,i,4.6,1.6,3.5,4.2,-0.1,·,·
CC1=CC(C)(C)Nc2ccc(OC(=O)CN3C(=O)CCC3=O)cc21,i,26.5*,-5.5,-0.5,-14.5,-5.6,32.2*,91.8*
O=c1c2[nH]c3ccc(Br)cc3c2ncn1CCCn1ccnc1,i,21.1*,-8.2,-1.5,-9.4,-1.6,5.6,18.6
CC(C)NC(=S)N(C)C1(c2ccccc2Cl)CCCCC1=O (configuration not stated),i,8.7,-4.0,0.4,1.9,2.1,·,·
CC1=CC(C)(C)Nc2ccc(OC(=O)c3cccnc3)cc21,i,21.9*,0.5,1.7,2.3,0.1,32.6*,103.1*
O=C(Nc1ccc(OC(F)(F)F)cc1)N1CCN(c2ccnc3cc(Cl)ccc23)CC1,i,36.0*,-3.3,4.0,-32.2,-1.4,11.8,35.5*
CCCn1c(SCC(=O)Nc2ccc(OCC)cc2)nnc1C(C)C,i,9.5,-0.7,-2.6,2.5,-0.9,·,·
OC1(c2ccccc2)Cc2cccc[n+]2C1c1ccccc1 (configuration not stated),i,0.2,2.0,1.7,1.3,2.5,·,·
Cc1ccc(NC(=O)Nc2nnc(-c3ccncc3)s2)cc1C,i,-0.9,-0.2,-11.7,-8.0,16.1,·,·
CSc1ccccc1NC(=O)CN1c2ccccc2CC1C (configuration not stated),i,-1.0,-2.2,3.3,4.3,-3.3,·,·
COc1ccccc1NC(=O)N1CCN(c2ccc3nnc(-c4ccc(F)cc4)n3n2)CC1,i,16.7*,-2.4,0.8,-4.9,-3.1,8.3,9.0
COc1cc2ccc(C(C)=O)cc2cc1OC,i,·,·,-2.3,·,-3.8,·,·
CS(=O)(=O)c1ccc(C(=O)NCC2(N3CCCCC3)CCCCC2)cc1,i,16.2*,-3.0,1.1,0.4,-2.4,5.6,10.1
CCCn1c(Nc2nc3ccccc3n2C)nc2ccccc21,i,32.5*,0.8,18.7,-29.3,-0.4,24.4*,7.9
CCOc1cc(Br)cc(/C=C2\SC(=Nc3ccccc3)NC2=O)c1O,i,22.2*,2.6,2.9,-24.2,3.9,27.3*,11.9
CCOc1cc(-c2nc3n(c(=O)c2C#N)CCS3)ccc1O,i,24.9*,4.2,-0.7,-30.7,3.7,40.9*,15.2
COc1ccc(-c2nnc3ccc(SCC(=O)Nc4nc5ccccc5s4)nn23)cc1OC,i,18.4*,3.2,1.6,-23.9,-8.3,4.7,11.3
SMILES,Rpn11 inh,IDE inh,TPT1 inhibitor,HNF4A DNA FP,IDE act,CSN inh,IDE inh confirm,HEK cytotox
O=[N+]([O-])/C=C/c1cn(Cc2ccccc2)c2ccccc12,i,3.6,10.3,2.3,-1.0,6.3,·,·
Nc1nnc(SCC(=O)c2ccccc2)s1,i,6.5,5.5,0.1,1.2,0.3,·,·
COc1ccc(NC(=O)C2C(c3ccc4c(c3)OCO4)=Nc3ccccc3N2C(C)=O)cc1 (configuration not stated),·,·,·,1.3,·,-0.8,·,·
CCCCN1/C(=C/c2ccc3ccccc3[n+]2CC)Sc2ccccc21,i,·,·,35.4,·,21.9,·,·
CC(C)(C)NC(=O)CSc1nc(-c2ccc(F)cc2)cs1,i,16.5*,1.7,-4.8,5.5,-9.7,2.3,13.5
O=C(Nc1ccc(-c2nc3ccccc3s2)cc1)c1cc(-n2cnnc2)ccc1Cl,i,21.5*,-3.1,1.5,-7.7,7.7,4.7,67.2*
C/C(=N/NC(=O)CN1CCN(Cc2ccccc2Cl)CC1)c1cccnc1,i,23.4*,-3.2,0.4,-7.4,2.9,8.9,12.1
CCOc1ccc2[nH]c3c(NCCc4ccc(OC)c(OC)c4)ncnc3c2c1,i,17.4*,0.9,-2.5,-25.1,2.2,8.5,40.9*
Cc1ccc(S(=O)(=O)N2CCCN(C(=O)c3cc4ccccc4[nH]3)CC2)cc1,i,16.4*,4.3,0.3,-15.8,1.4,5.2,9.2
CCNc1c2c3c(cccc3n(C)c1=O)C(=O)c1ccccc1-2,·,61.7*,-51.6,·,·,·,26.3*,16.6
CC1=CC(C)(C)Nc2ccc(OC(=O)c3ccco3)cc21,i,50.3*,-1.6,1.7,-5.5,5.7,42.3*,119.7*
O=C(c1ccc(F)cc1)C1CCN(Cc2ccccc2)CC1,i,·,·,0.5,6.8,3.7,·,·
O=C(NNC(=O)C1CCCCC1)C(=O)NC1CCCCC1,i,3.0,-1.0,1.2,-2.6,0.2,·,·
Cc1cc(O)c(C(C)C)cc1N=Cc1cc([N+](=O)[O-])ccc1O,i,8.6,-5.2,2.6,0.8,0.2,·,·
COc1ccccc1Oc1cc(-n2nc(C)cc2C)ncn1,i,2.8,-1.0,0.3,3.3,-2.9,·,·
O=C(Nc1ccc(Cc2ccc(NC(=O)N3CCOCC3)cc2)cc1)N1CCOCC1,i,-1.6,-1.6,2.0,8.5,-0.4,·,·
CCCc1nn2c(N)c(/C=C3\C=Nc4ccccc43)c(=O)nc2s1,i,-2.0,13.5,-3.2,7.7,3.2,·,·
O=C(COc1ccc(S(=O)(=O)N2CCOCC2)cc1)N1CCN(c2ccccc2)CC1,i,20.8*,-1.9,3.3,-10.6,2.8,9.9,22.3*

# Source: PubChem BioAssay
